What is called GI50 is the concentration giving 50% growth inhibition.

The source of these data is ChEMBL document CHEMBL1795256, “Synthesis and biological evaluation of novel aliphatic amido-quaternary ammonium salts for anticancer chemotherapy: part I” (2011).

The source made the active and inactive calls. The calls are words filed in the database; no cut-off is given here.

Assay [1] concerns PC-3. Briefly: Growth inhibition of human PC3 cells by sulforhodamine B assay. The assay is classed as functional. For orientation: In SRB staining, fixed cells bind dye roughly in proportion to their protein.
The subject of assay [2] is NUGC-3. Briefly: Growth inhibition of human NUGC3 cells by sulforhodamine B assay. In kind it is functional.
For assay [3], the system named is MDA-MB-231. Put plainly: Growth inhibition of human MDA-MB-231 cells by sulforhodamine B assay. In kind it is functional.
Assay [4] deals with ACHN. Put plainly: Growth inhibition of human ACHN cells by sulforhodamine B assay. In kind it is functional.
Assay [5] relates to HCT-15. Briefly: Growth inhibition of human HCT15 cells by sulforhodamine B assay. In kind it is functional.
Assay [6] relates to NCI-H23. Briefly: Growth inhibition of human NCI-H23 cells by sulforhodamine B assay. The assay is classed as functional.
For assay [7], the target named is Rho-related GTP-binding protein RhoB (Homo sapiens) (UniProt P62745). Briefly: Transactivation of RhoB expressed in human HeLa cells at 5 uM by dual renilla/firefly luciferase reporter assay. In kind it is cell-based. The method in brief: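 HeLa cells at 75–90% confluence were transiently cotransfected with a pGL2 firefly luciferase plasmid driven by the RhoB promoter (empty pGL2 vector as comparison) plus pRL-SV40 Renilla luciferase. Luciferase activity was measured after compound exposure in a dual-luciferase reporter read-out.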
Sequence of Rho-related GTP-binding protein RhoB (Homo sapiens) (P62745 whole entry): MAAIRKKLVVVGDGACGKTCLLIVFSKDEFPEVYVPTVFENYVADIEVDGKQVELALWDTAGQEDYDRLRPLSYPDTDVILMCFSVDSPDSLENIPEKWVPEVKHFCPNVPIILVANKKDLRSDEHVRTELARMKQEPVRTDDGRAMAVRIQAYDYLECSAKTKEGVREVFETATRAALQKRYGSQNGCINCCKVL

For `C=CC[N+]1(C)CCN(C(=O)CCCCCCCCCCCCCCC)CC1`, the GI50 result in assay [1], in assay [2], in assay [3], in assay [4], in assay [5] and in assay [6] was “inactive” in each case. The outcome in assay [7] was Active.
With `CCCCCCCCCCCC(=O)N1CC[N+](C)(C)CC1`, the values for the GI50 in assay [1], in assay [2] and in assay [3] were 580 nM, 1730 nM and 3530 nM, respectively. Besides, the GI50 entry in assay [4], in assay [5] and in assay [6] was “inactive” each time. Moreover, in assay [7], the result was inactive.
Turning to `CCCCCCCCCCCCCCCCCCCCCC(=O)N1CC[N+](C)(CC)CC1`, the GI50 in assay [1] was found to be 850 nM; in assay [2] it was 1220 nM; in assay [3] it was 2010 nM; in assay [4], 1900 nM; in assay [5] it was 1690 nM; in assay [6], 2600 nM.
For the molecule `C=CC[N+]1(CC)CCN(C(=O)CCCCCCCCCCCCCCC)CC1`, the GI50 in assay [1] was determined as 370 nM; in assay [2], 270 nM; in assay [3] it was 680 nM; in assay [4] it was 500 nM; in assay [5] it was 1330 nM; in assay [6] it was 880 nM. Moreover, the result in assay [7] was Active.
With `CCCCCCCCCCCCCCCCCCCCCCCC(=O)N1CC[N+](C)(C)CC1`, in assay [1], the GI50 was determined as 4790 nM. The GI50 entry in assay [2], in assay [3], in assay [4], in assay [5] and in assay [6] was “inactive” throughout. In addition, in assay [7], the result was inactive.
For the molecule `C=CC[N+]1(C)CCN(C(=O)CCCCCCCCCCCCCCCCCCCCC)CC1`, the GI50 in assay [1] is 960 nM; in assay [2], 1530 nM; in assay [3], 3160 nM; in assay [4], 2370 nM; in assay [5], 2130 nM; in assay [6], 3070 nM.
`CCCCCCCCCCCCCCCCCCOP(=O)([O-])OC1CC[N+](C)(C)CC1` [PERIFOSINE]: the GI50 is 440 nM in assay [1]; 540 nM in assay [2]; 2860 nM in assay [3]; 4560 nM in assay [4]; 1250 nM in assay [5]; 4210 nM in assay [6].
With `CCCCCCCCCCCCCCCC(=O)N1CC[N+](C)(Cc2ccccc2)CC1`, the GI50 in assay [1] is 510 nM; in assay [2], 1000 nM; in assay [3], 1450 nM; in assay [4] it was 1980 nM; in assay [5], 5060 nM; in assay [6], 2050 nM.
For the molecule `CCCCCCCCCCCCCCCCCC(=O)N1CC[N+](C)(C)CC1`, the GI50 turned out to be 530 nM in assay [1]; 560 nM in assay [2]; 1620 nM in assay [3]; 2740 nM in assay [4]; 810 nM in assay [5]; 2700 nM in assay [6].
As to `CCCCCCCCCCCCCCCCCCCC(=O)N1CC[N+](C)(C)CC1`, the GI50 is 310 nM in assay [1]; 420 nM in assay [2]; 1630 nM in assay [3]; 1390 nM in assay [4]; 540 nM in assay [5]; 1740 nM in assay [6]. In addition, the result in assay [7] was Active.
On to `CCCCCCCCCCCCCCCCCCCCCC(=O)N1CC[N+](C)(C)CC1`, for which the GI50 was 990 nM in assay [1]; 1150 nM in assay [2]; 3510 nM in assay [3]; 2390 nM in assay [4]; 2410 nM in assay [5]; 3000 nM in assay [6]. Moreover, the result in assay [7] was inactive.
`CCCCCCCCCCCCCCCC(=O)N1CC[N+](CC)(Cc2ccccc2)CC1`: the GI50 amounted to 550 nM in assay [1]; 460 nM in assay [2]; 1160 nM in assay [3]; 920 nM in assay [4]; 1760 nM in assay [6]. In assay [5], the GI50 result is “inactive”.
For `C=CC[N+]1(CC)CCN(C(=O)CCCCCCCCCCCCCCCCCCCCC)CC1`, the GI50 was 1470 nM in assay [1]; 1540 nM in assay [2]; 2530 nM in assay [3]; 3380 nM in assay [4]; 2780 nM in assay [5]; 3940 nM in assay [6]. Further, in assay [7], the outcome was Active.
As for `CCCCCCCCCCCCCCCC(=O)N1CC[N+](C)(C)CC1`, the GI50 in assay [1] worked out at 480 nM; in assay [2], 290 nM; in assay [3] it was 1440 nM; in assay [4] it was 1040 nM; in assay [5] it was 580 nM; in assay [6], 2340 nM. Moreover, the outcome in assay [7] was Active.
For the molecule `CCCCCCCCCCCCCCCCCCCCCC(=O)N1CC[N+](C)(Cc2ccccc2)CC1`, the GI50 worked out at 1240 nM in assay [1]; 1900 nM in assay [2]; 1980 nM in assay [3]; 4740 nM in assay [4]; 2530 nM in assay [5]; 2950 nM in assay [6].
`CCCCCCCCCCCCCC(=O)N1CC[N+](C)(C)CC1`: the GI50 in assay [1] was 290 nM; in assay [2], 560 nM; in assay [3], 890 nM; in assay [4] it was 1010 nM; in assay [5], 850 nM; in assay [6] it was 1580 nM. For the same molecule, the outcome in assay [7] was Active.
Turning to `CCCCCCCCCCCCCCCC(=O)N1CC[N+](C)(CC)CC1`, the GI50 was 800 nM in assay [1]; 580 nM in assay [2]; 2050 nM in assay [3]; 1890 nM in assay [4]; 1800 nM in assay [5]; 3650 nM in assay [6].
`CCCCCCCCCC(=O)N1CC[N+](C)(C)CC1`: the GI50 result in assay [1], in assay [2], in assay [3], in assay [4], in assay [5] and in assay [6] was “inactive” in each case. Besides, the outcome in assay [7] was inactive.
